{"source": "paper PMC9371723", "about": "(Proceedings of the National Academy of Sciences of the …, 2022)", "key": {"[1]": {"test_system": "auxin-conjugating GH3s", "details": "competitive inhibitor; cited from earlier work"}, "[2]": {"molecular_target": "AtTIR1–IAA7 peptide (Arabidopsis thaliana, UniProt Q570C0)", "sequence (Q570C0 whole entry, other chains not shown)": "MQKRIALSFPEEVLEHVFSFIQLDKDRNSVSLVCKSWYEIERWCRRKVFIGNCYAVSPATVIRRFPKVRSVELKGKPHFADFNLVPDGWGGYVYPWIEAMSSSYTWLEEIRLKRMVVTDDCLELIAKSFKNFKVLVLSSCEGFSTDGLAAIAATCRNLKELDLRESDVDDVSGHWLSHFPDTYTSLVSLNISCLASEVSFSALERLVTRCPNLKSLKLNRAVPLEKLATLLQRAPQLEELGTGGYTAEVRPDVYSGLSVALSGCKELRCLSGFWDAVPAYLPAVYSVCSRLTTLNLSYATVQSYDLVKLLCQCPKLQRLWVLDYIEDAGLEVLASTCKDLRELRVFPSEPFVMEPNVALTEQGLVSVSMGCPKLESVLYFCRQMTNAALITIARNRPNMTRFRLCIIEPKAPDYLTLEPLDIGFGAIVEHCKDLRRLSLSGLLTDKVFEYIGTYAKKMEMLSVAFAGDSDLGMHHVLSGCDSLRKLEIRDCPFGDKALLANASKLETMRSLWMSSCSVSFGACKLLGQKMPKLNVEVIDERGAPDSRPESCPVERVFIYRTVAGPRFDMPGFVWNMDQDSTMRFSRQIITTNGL", "sequence (Q39255 whole entry partner, other chains not shown)": "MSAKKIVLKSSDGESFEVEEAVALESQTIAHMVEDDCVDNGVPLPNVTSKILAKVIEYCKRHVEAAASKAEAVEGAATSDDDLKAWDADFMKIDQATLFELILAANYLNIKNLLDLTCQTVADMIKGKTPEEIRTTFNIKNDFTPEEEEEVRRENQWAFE", "assay": "SPR analysis of auxin-induced TIR1-IAA7 degron peptide interaction", "type": "binding"}, "[3]": {"molecular_target": "AtAFB5–IAA7 (Arabidopsis thaliana, UniProt Q9LTX2)", "sequence (Q9LTX2 whole entry, other chains not shown)": "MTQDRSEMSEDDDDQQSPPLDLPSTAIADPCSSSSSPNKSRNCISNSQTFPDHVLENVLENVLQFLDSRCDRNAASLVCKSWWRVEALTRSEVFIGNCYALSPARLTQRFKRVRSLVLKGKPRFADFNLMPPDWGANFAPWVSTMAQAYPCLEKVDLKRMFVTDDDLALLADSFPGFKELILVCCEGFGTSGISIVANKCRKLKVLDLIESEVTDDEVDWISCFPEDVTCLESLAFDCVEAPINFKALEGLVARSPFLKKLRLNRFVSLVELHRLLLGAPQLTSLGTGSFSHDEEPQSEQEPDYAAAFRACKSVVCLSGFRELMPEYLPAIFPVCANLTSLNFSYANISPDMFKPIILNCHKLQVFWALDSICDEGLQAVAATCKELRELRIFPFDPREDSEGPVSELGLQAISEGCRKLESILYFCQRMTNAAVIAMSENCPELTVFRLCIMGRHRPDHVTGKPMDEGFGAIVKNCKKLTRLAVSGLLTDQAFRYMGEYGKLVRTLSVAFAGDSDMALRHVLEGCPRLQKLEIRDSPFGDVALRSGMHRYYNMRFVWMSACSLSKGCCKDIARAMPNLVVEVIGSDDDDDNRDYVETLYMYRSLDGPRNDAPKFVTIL", "sequence (Q39255 whole entry partner, other chains not shown)": "as the sequence (Q39255 whole entry partner, other chains not shown) above", "assay": "SPR analysis of auxin-induced AFB5-IAA7 degron peptide interaction", "type": "binding"}, "[4]": {"test_system": "Arabidopsis thaliana seedlings", "assay": "Primary and lateral root growth of Arabidopsis seedlings", "type": "in vivo", "details": "IAA at 0.05 µM", "how_it_was_run": "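Primary root: seedlings grown vertically 6–8 d at 24 °C, continuous light, on GM plates with test compound (5 µM estradiol added for inducible lines); length recorded from photographs. Lateral root: seedlings grown vertically 6 d, moved to horizontal GM plates (2 g/L gellan gum) with chemicals for 2 d at 24 °C; lateral roots counted and primary root length measured.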"}, "[5]": {"test_system": "Arabidopsis mutants tir1-1 afb2-1, axr1-3, sav3-2, yucQ", "assay": "Lateral root formation in auxin signaling and biosynthesis mutants", "type": "in vivo, Arabidopsis thaliana", "how_it_was_run": "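Signalling and biosynthesis mutant seedlings, 4 d old, incubated with test compound for 3 more days. sav3-2 co-treated with 1 µM yucasinDF; yucQ co-treated with 1 µM kynurenine. Read-out was lateral root formation.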"}, "[6]": {"test_system": "AtGH3.3, IAA19, YUC6 expression", "assay": "qRT-PCR of auxin-related genes in Arabidopsis", "type": "in vivo", "details": "after 60 min of treatment", "how_it_was_run": "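Seedlings from vertical GM plates moved to liquid GM for 24 h, then harvested at intervals (10–60 min) after test compound was added. SYBR qRT-PCR: 95 °C 20 s, then 40 cycles of 95 °C 3 s and 60 °C 30 s. ΔΔCt normalised to UBQ10; n = 4, Tukey HSD vs mock.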"}, "[7]": {"test_system": "Rice (Oryza sativa cv. Nipponbare) seedlings", "assay": "Rice seedling primary root and mesocotyl assays", "type": "in vivo", "how_it_was_run": "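Rice cv. Nipponbare seeds sterilised 20 min in 6% hypochlorite, rinsed, then germinated 2 d in sterile water at 28 °C in the dark. Mesocotyl: seedlings submerged 5 d in water with chemicals. Root: seedlings grown on 0.6% water agar with chemicals (n = 11). Both at 25 °C, 18 h light/6 h dark.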"}, "[8]": {"test_system": "Physcomitrium patens", "assay": "Moss GH3::GUS reporter line phenotype", "type": "in vivo", "details": "10 μM, 15 d", "how_it_was_run": "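P. patens GH3::GUS reporter colonies cultured 15 d on BCDATG medium (0.8% agar) with or without 10 µM test compound and 10 µM IAA. GUS visualised histochemically with X-Gluc; ectopic leafy-like primordia scored.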"}, "[9]": {"test_system": "DII-VENUS fusion reporter protein", "details": "IAA application; cited from earlier work"}, "[10]": {"test_system": "TAA1", "details": "cited from earlier work"}, "[11]": {"test_system": "YUC monooxygenase", "details": "YUC monooxygenase inhibitors; cited from earlier work"}, "[12]": {"test_system": "AtGH3.11/JAR1", "details": "cited from earlier work"}, "[13]": {"test_system": "endogenous IAA", "details": "within 30 min; cited from earlier work"}}, "data": [{"smiles": "Nc1ncnc2c1ncn2[C@@H]1O[C@H](COP(=O)(O)OCCc2c[nH]c3ccccc23)[C@@H](O)[C@H]1O", "note": "[AEIP, Adenosine-5-[2-(1H-indol-3-yl)ethyl]phosphate]", "values": [{"measurement": "in vitro activity against auxin-conjugating GH3s", "setting": "[1]", "value": "micromolar range"}]}, {"smiles": "O=C(O)Cc1c[nH]c2ccccc12", "note": "[IAA, indole-3-acetic acid]", "values": [{"measurement": "effect on TIR1–IAA7 peptide association and dissociation", "setting": "[2]", "value": "promotes interaction"}, {"measurement": "effect on AFB5–IAA7 peptide association and dissociation", "setting": "[3]", "value": "promotes interaction"}, {"measurement": "lateral root formation in WT roots", "setting": "[4]", "value": "promoted lateral root formation"}, {"measurement": "lateral root formation in sav3-2 and yuc Q mutants", "setting": "[5]; auxin biosynthesis mutants", "value": "induced by IAA to a similar extent as WT plants"}, {"measurement": "lateral root formation in tir1-1 afb2-1 and axr1-3 mutants", "setting": "[5]; auxin signaling mutants", "value": "showed resistance"}, {"measurement": "expression of auxin biosynthesis gene YUC6", "setting": "[6]", "value": "down-regulated"}, {"measurement": "mesocotyl elongation in rice", "setting": "[7]; aerial part of rice seedlings", "value": "promoted mesocotyl elongation"}, {"measurement": "primary root elongation in rice", "setting": "[7]; rice roots", "value": "suppressed primary root elongation"}, {"measurement": "ectopic formation of leafy-like primordia", "setting": "[8]", "value": "has not been induced"}, {"measurement": "time to decomposition of DII-VENUS after application", "setting": "[9]", "value": "≤ 10", "unit": "min"}]}, {"smiles": "Nc1ccccc1C(=O)C[C@H](N)C(=O)O", "note": "[L-kynurenine]", "values": [{"measurement": "inhibition of TAA1", "setting": "[10]", "value": "competitively inhibit"}]}, {"smiles": "OB(O)c1ccc(Oc2ccccc2)cc1", "note": "[PPBo]", "values": [{"measurement": "IAA production", "setting": "[11]", "value": "block IAA production"}]}, {"smiles": "COCCC(=O)N1C[C@@H]2C[C@H](C1)c1ccc(NC(=O)c3ccc(-c4ccccc4)cc3)c(=O)n1C2", "note": "[jarin-1]", "values": [{"measurement": "inhibition of AtGH3.11/JAR1", "setting": "[12]", "value": "selectively inhibits"}]}, {"smiles": "S=c1nc(-c2ccc(Cl)cc2)[nH][nH]1", "note": "[yucasin]", "values": [{"measurement": "endogenous IAA level", "setting": "[13]", "value": "decreased the endogenous IAA to almost basal level"}]}]}
